For experiment [1], the target named is T1, Stromelysin-1 (Homo sapiens, UniProt P08254). The experiment is described as follows: In vitro inhibition of recombinant stromelysin catalytic domain.
The target of experiment [2] is T1, Stromelysin-1. Briefly: (§1) Inhibition of recombinant stromelysin catalytic domain (SCD).
The target in experiment [3] is T1, Stromelysin-1. The experiment is described as follows: Inhibition of full length stromelysin isolated from cultured human cells (FLS).
In experiment [4] the target is T1, Stromelysin-1. Briefly: Inhibition of full length stromelysin isolated from cultured human cells (FLS).
Experiment [5] deals with T1, Stromelysin-1. The description is as §1. Put shortly: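 E. coli-expressed human stromelysin catalytic domain (Phe-100 to Pro-273), expressed without propeptide so needing no activation, at 100 nM (10 nM for the hydroxamate peptide). A405 read over 3 min at room temperature.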
The source holds these as a separate data set.

Usually IC50 stands for the concentration that inhibits the measured activity by half. Usually Ki stands for a measure of affinity in units of concentration, obtained from inhibition or displacement.

T1 sequence (P08254 whole entry, the tested form may be a part): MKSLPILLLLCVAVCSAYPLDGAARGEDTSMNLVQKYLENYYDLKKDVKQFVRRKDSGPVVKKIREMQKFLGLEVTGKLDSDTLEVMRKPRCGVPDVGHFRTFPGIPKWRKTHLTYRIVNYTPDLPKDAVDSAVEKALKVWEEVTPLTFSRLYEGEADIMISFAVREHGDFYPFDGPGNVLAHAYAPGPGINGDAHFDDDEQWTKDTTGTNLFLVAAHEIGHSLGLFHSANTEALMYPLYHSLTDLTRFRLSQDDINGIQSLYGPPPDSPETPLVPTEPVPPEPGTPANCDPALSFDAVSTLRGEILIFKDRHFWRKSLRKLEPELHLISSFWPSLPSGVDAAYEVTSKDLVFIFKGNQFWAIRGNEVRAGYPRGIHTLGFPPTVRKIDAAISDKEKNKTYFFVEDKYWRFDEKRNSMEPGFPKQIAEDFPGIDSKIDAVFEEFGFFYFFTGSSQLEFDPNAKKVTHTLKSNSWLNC

Consider `N[C@H](Cc1c[nH]c2ccccc12)C(=O)O` [D-TRYPTOPHAN], for which, at Stromelysin-1 [1], the IC50 is greater than 500 µM.
Consider `Cc1cc(C)c(S(=O)(=O)n2cc(C[C@H](NC(=O)OC(C)(C)C)C(=O)O)c3ccccc32)c(C)c1`, for which the IC50 at Stromelysin-1 [1] is 63 µM. In addition, the Ki at Stromelysin-1 [2] was 52 µM.
The matching figures for `CC(C)(C)OC(=O)N[C@@H](Cc1cn(C=O)c2ccccc12)C(=O)O`: 34 µM and 28 µM.
As for `O=C(N[C@H](Cc1ccc(O)cc1)C(=O)O)OCc1ccccc1`, the IC50 on Stromelysin-1 [1] turned out to be 432 µM; against Stromelysin-1 [4], 450 µM. The inhibition constant (Ki) on Stromelysin-1 [2] amounted to 356 µM; on Stromelysin-1 [3] it was 377 µM.
On to `O=C(N[C@@H](Cc1c[nH]c2ccccc12)C(=O)O)OCC1c2ccccc2-c2ccccc21`, for which the half-inhibitory concentration (IC50) on Stromelysin-1 [1] stood at 500 µM.
As for `CC(C)(C)OC(=O)N[C@@H](Cc1c[nH]c2ccccc12)C(=O)ON1C(=O)CCC1=O`, the IC50 at Stromelysin-1 [1] is 102 µM. For the same molecule, on Stromelysin-1 [2], the Ki turned out to be 84 µM.
As to `CC(C)(C)OC(=O)N[C@@H](Cc1ccc(O)cc1)C(=O)O`, the IC50 at Stromelysin-1 [5] is less than 500 µM.
For `NNC(=O)[C@H](Cc1ccc(O)cc1)NC(=O)OCc1ccccc1`, at Stromelysin-1 [1], the IC50 was greater than 500 µM.
With `O=C(N[C@@H](Cc1ccc(O)cc1)C(=O)O)OCc1ccccc1`, the values for the 50% inhibitory concentration (IC50) on Stromelysin-1 [1] and at Stromelysin-1 [4] were 24 µM and 22 µM, respectively. The Ki on Stromelysin-1 [2] stood at 20 µM; at Stromelysin-1 [3] it was 18 µM.
On to `O=C(N[C@H](Cc1c[nH]c2ccccc12)C(=O)O)OCC1c2ccccc2-c2ccccc21`, for which, at Stromelysin-1 [5], the IC50 is less than 500 µM.
Regarding `NC(=O)[C@H](Cc1ccc(O)cc1)NC(=O)OCc1ccccc1`, the concentration for half-maximal inhibition (IC50) on Stromelysin-1 [1] is greater than 500 µM.
In the case of `O=C(N[C@@H](Cc1c[nH]c2ccccc12)C(=O)ON1C(=O)CCC1=O)OCc1ccccc1`, the IC50 on Stromelysin-1 [1] is 13 µM. Moreover, on Stromelysin-1 [2], the inhibition constant (Ki) came to 11 µM.
Consider `NC(=O)[C@H](Cc1c[nH]c2ccccc12)NC(=O)OCc1ccccc1`, for which, on Stromelysin-1 [5], the IC50 is less than 500 µM.
As to `N[C@@H](Cc1c[nH]c2ccccc12)C(=O)O` [TRYPTOPHAN], at Stromelysin-1 [1], the 50% inhibitory concentration (IC50) was greater than 500 µM.
Turning to `O=C(N[C@@H](Cc1ccccc1)C(=O)O)OCc1ccccc1`, the IC50 came out at 40 µM on Stromelysin-1 [1] and 99 µM at Stromelysin-1 [4]. In addition, the Ki was 33 µM at Stromelysin-1 [2] and 83 µM at Stromelysin-1 [3].
With `CC(=O)N[C@@H](Cc1ccc(O)cc1)C(=O)O` [ACETYL TYROSINE], on Stromelysin-1 [1], the IC50 was greater than 500 µM.
For the molecule `CC(C)(C)OC(=O)N[C@H](Cc1ccc(O)cc1)C(=O)O`, on Stromelysin-1 [1], the IC50 was greater than 500 µM.
For the molecule `CC(C)(C)OC(=O)N[C@@H](Cc1c[nH]c2ccccc12)C(=O)O`, the half-maximal inhibitory concentration (IC50) at Stromelysin-1 [1] stood at 10 µM. In addition, the inhibition constant Ki on Stromelysin-1 [2] is 8 µM.
On to `O=C(N[C@@H](Cc1c[nH]c2ccccc12)C(=O)O)c1ccccc1`, for which the concentration for half-maximal inhibition (IC50) on Stromelysin-1 [5] is less than 500 µM.
On the same count and under the same terms, in the case of `CC(C)(C)OC(=O)N[C@H](Cc1c[nH]c2ccccc12)C(=O)O` it was less than 500 µM.
In the case of `CC(=O)N[C@H](Cc1ccc(O)cc1)C(=O)O`, the IC50 at Stromelysin-1 [1] is greater than 500 µM.
As for `CC(=O)N[C@H](Cc1c[nH]c2ccccc12)C(=O)O`, the half-inhibitory concentration (IC50) at Stromelysin-1 [5] is less than 500 µM.
For `CC(=O)N[C@@H](Cc1c[nH]c2ccccc12)C(=O)O` [ACETYLTRYPTOPHAN], the IC50 at Stromelysin-1 [5] is less than 500 µM.
For `O=C(/C=C/c1ccco1)N[C@@H](Cc1c[nH]c2ccccc12)C(=O)O`, the half-inhibitory concentration (IC50) on Stromelysin-1 [1] is 145 µM. The inhibitory constant (Ki) on Stromelysin-1 [2] is 120 µM.
Take `O=C(N[C@H](Cc1ccccc1)C(=O)O)OCc1ccccc1`: the IC50 on Stromelysin-1 [1] and at Stromelysin-1 [4] was greater than 500 µM in each case.

Values taken from ChEMBL document CHEMBL1127495, “A recombinant human stromelysin catalytic domain identifying tryptophan derivatives as human stromelysin inhibitors” (J Med Chem, 1994).
